Measurements reported in ChEMBL document CHEMBL1124436, “Benzofurans as mechanism-based inhibitors of dopamine beta-hydroxylase” (J Med Chem, 1989).

Assays:
[1] = target: T1, Dopamine beta-hydroxylase (Bos taurus) (UniProt P15101); assay: Inactivation constant of compound was determined by using bovine dopamine beta-hydroxylase
T1 sequence (whole entry): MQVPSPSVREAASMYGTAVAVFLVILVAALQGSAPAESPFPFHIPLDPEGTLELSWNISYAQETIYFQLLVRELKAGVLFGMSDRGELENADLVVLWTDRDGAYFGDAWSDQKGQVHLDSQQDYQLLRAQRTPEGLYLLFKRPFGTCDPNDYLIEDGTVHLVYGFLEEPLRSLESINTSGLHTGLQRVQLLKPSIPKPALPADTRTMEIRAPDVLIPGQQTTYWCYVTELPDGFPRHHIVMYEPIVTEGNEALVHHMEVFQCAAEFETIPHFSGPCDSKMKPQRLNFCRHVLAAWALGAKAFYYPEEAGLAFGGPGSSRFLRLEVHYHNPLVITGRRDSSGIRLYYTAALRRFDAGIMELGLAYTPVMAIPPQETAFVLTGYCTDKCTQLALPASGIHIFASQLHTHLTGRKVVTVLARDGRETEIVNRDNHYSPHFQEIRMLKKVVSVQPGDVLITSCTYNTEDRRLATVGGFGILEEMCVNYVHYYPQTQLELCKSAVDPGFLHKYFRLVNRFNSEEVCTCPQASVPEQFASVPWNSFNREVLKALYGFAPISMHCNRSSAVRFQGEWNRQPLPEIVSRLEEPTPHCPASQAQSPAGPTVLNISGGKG
Method in brief: (§1)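 Purified bovine DβH (20-40 μg) was preincubated at 25 °C with varied inhibitor in 100 mM Mes/100 mM NaOAc, pH 5.0, with 0-3% DMF, 0.5 mg/mL catalase and 12 mM ascorbate. Timed aliquots went into assay mix at 37 °C, pH 5.5, with 30 mM tyramine and 12 mM ascorbate, and O2 uptake was read. Apparent kinact came from ln(activity) versus time; 1/kinact versus 1/[I] replots gave kinact and Ki.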

[2] = (§2) Partition ratio was determined by quantitating amount of compound consumed after complete inactivation of a known amount of dopamine beta-hydroxylase.
Method in brief: (§3)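 Bovine DβH (15-20 μg) was fully inactivated at 25 °C with inhibitor in 125 mM Mes/125 mM NaOAc, pH 5.5, with 0.5 mg/mL catalase and 12 mM ascorbate. Inhibitor consumed was quantified by C18 HPLC (water-acetonitrile) with UV detection at each inhibitor's maximum. Controls without enzyme were run. Partition ratio is turnover/inactivation.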

[3] = target: T2, Dopamine beta-hydroxylase (Bos taurus, UniProt P15101); assay: Compound was evaluated for the ability to bind to dopamine beta-hydroxylase of bovine; method in brief: as §1
T2 sequence (P15101 whole entry): T1 sequence (whole entry)

[4] = Ratio of inactivation constant (Kinact) and inhibitory constant (Ki); method in brief: as §1
[5] = target: T1, Dopamine beta-hydroxylase (Bos taurus); assay: as §2; method in brief: as §3

K inact [1] [min⁻¹] | Partition ratio [2] | Ki [3] [µM] | Ratio [4] | Partition ratio [5] | SMILES
0.25 | 35 | 3200 |  |  | Oc1cccc2ccoc12
 |  |  | 3230 |  | C#CC(CN)c1ccc(O)cc1 (stereo not given)
 |  |  | 1560 |  | C=C(CN)c1ccc(O)cc1
 |  | > 20000 |  | 680 | C/C=C/c1ccc(O)cc1
0.15 |  | 5 | 30000 |  | NCC=C1SCCS1
0.23 | 8 | 1900 |  |  | Oc1ccc2occc2c1
0.025 | 730 | 700 |  |  | C=Cc1ccc(O)cc1 [4-VINYLPHENOL]
0.23 | 27 | 40 | 5750 |  | Oc1ccc2ccoc2c1
